# Compounds with a hit are over-represented: about 2.9% of the library has one in this group of screens.
# MEKK3 PB1 HTS = modulators of MEKK3-MEK5 PB1 binding, primary screen, biochemical, wildtype MEKK3, multiplex bead flow cytometry, Alexa488-MEK5. Mitogen-activated protein kinase kinase kinase 3 (Homo sapiens), Q99759. bead-based flow cytometry, Alexa488-MEK5 binding to MEKK3; actives lie on both sides; 0 = blocked by unlabeled MEK5, 100 = vehicle. binding response (% of control), % at 10 µM. hit rate 1.4% among 290,000. AID 1529, 2009;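 active means binding response more than 3 SD above or below the average of its plate-row segment, actives on both sides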;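 further: Alexa488 bead fluorescence after subtracting the streptavidin-only scavenger bead signal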
# Target sequence (Q99759 whole entry, looked up): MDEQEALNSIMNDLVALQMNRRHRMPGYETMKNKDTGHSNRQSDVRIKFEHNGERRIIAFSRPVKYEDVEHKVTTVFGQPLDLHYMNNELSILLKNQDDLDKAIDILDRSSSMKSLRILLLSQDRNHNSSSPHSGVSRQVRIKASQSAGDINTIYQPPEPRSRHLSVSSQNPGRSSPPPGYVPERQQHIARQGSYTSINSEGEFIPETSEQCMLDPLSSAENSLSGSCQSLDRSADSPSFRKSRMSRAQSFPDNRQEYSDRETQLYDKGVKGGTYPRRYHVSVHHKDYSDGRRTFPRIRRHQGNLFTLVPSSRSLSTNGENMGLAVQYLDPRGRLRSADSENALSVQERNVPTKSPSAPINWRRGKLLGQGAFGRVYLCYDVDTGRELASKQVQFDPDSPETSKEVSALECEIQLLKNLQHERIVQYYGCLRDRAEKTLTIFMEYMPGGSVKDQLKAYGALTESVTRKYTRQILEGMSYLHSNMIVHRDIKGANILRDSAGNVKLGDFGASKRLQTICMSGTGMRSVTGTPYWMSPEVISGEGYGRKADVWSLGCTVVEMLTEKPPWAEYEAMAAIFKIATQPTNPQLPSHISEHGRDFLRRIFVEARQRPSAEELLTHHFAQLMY
# MEKK2 mut-MEK5 = MEK5 binding signal on mutant MEKK2 PB1, primary screen, biochemical, multiplex bead flow cytometry, Alexa488-MEK5; Alexa488-MEK5 binding to MEKK2 mutant; percent response, % at 10 µM; hit rate 0.35% among 290,000; in the data active means percent response above about 24%, passing the limit was not always enough
# MEKK2 WT-MEK5 = modulators of MEK5 binding to wildtype MEKK2, primary screen, biochemical, multiplex bead flow cytometry, Alexa488-MEK5; Mitogen-activated protein kinase kinase kinase 2 (Homo sapiens), Q9Y2U5; Alexa488-MEK5 binding to MEKK2 WT; actives lie on both sides; binding response (% of control), % at 10 µM; hit rate 1.1% among 290,000; in the data active means binding response below about 67% or above about 130%
# UBC13 inh = UBC13 polyubiquitin chain formation inhibitors, primary screen, biochemical, TR-FRET, uHTS. AID 485273, 2010. Ubiquitin-conjugating enzyme E2 N (Homo sapiens), P61088. inhibition, % at 20 µM. hit rate 0.47% among 330,000; in the data active means inhibition above about 45%, passing the limit was not always enough
# Apaf1 inhib = inhibitors of human Apaf-1 apoptosome, primary screen, biochemical, DEVD-Rh110 fluorescence, uHTS. Apoptotic protease-activating factor 1 (Homo sapiens), O14727. reconstituted apoptosome caspase-3 activity. inhibition, % at 20 µM. hit rate 0.71% among 330,000. AID 489030, 2010; active means inhibition of at least 40% at 20 µM;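 further: plate controls were DMSO wells for no effect and DEVD-CHO caspase inhibitor wells for full effect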
#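 detection = Rh110 fluorescence intensity | test system = biochemical Apaf-1 apoptosome reconstitution | also added = cytochrome c and DEVD-Rh110 substrate | schedule = 30 min plus 50 min, RT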
# MEKK2wt confirm = modulators of MEK5 binding to wildtype MEKK2, confirmation, biochemical, single concentration, multiplex bead flow cytometry; shares compounds with MEKK3 PB1 HTS; Alexa488-MEK5 binding to MEKK2 WT; actives lie on both sides; binding response (% of control), % at 10 µM; hit rate 2.4% among 5,900; in the data active means binding response below about 16% or above about 210%; inactive means in between
# MEKK2mut confirm = mutant MEKK2 PB1-MEK5 binding signal retest – biochemical, single concentration, multiplex bead flow cytometry, confirmation; shares compounds with MEKK3 PB1 HTS; Alexa488-MEK5 binding to MEKK2 mutant; percent response, % at 10 µM; hit rate 2% among 5,900; AID 1893, 2009; in the data active means percent response mostly above about 71%, no sharp cut-off; inactive means mostly below about 38%;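 further: higher means compound restores mutant binding toward wildtype level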
# MEKK3 confirm = MEKK3 wild-type PB1 binding to MEK5, inhibitors, confirmation, biochemical, bead multiplex flow cytometry, single concentration, wildtype; hit rate 1.8% among 5,900; Alexa488-MEK5 binding to MEKK3; active compounds read low; binding response (% of control), % at 10 µM; AID 1894, 2009; shares compounds with MEKK3 PB1 HTS;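 active means binding response below 72% of control, or above a set upper limit, though filed actives all read lower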;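 further: 100% = DMSO only wells and 0% = binding blocked by excess unlabeled MEK5; lower values mean stronger disruption of MEK5 binding to MEKK3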
# Active calls of the source: *; . = not tested or not shown; [ ] = dose if it differs, or a comment.
SMILES,MEKK3 PB1 HTS,MEKK2 mut-MEK5,MEKK2 WT-MEK5,UBC13 inh,Apaf1 inhib,MEKK2wt confirm,MEKK2mut confirm,MEKK3 confirm
CCCCN(C)CC(O)Cn1cc(/C=C/C(=O)c2ccc(C)cc2)c2ccccc21 (stereo not given),107,54*,186*,26,36,189,55,107
C/C(=N\NC(=O)CN1CCN(Cc2ccc(C)cc2)CC1)c1ccncc1,102,11,123,-13,-2,.,.,.
O=S(=O)(NCc1ccc(F)cc1)c1cccc(S(=O)(=O)N2CCOCC2)c1,100,3,102,4,-10,.,.,.
C=CCN(C(=O)CSc1nc2c(sc3ccccc32)c(=O)n1CCN(CC)CC)c1ccccc1,117,65*,192*,15,10,142,10,98
O=C(COc1ccc(F)cc1Br)Nc1ccccc1N1CCOCC1,.,.,.,3,25,.,.,.
C#CCOCCOCCOCCNc1nc(N2CCOCC2)nc(N2CCN(C(=O)[C@H]([C@@H](C)CC)n3cc([C@@H](N)CO)nn3)CC2)n1,107,8,106,0,-10,.,.,.
Cc1nn(CC(=O)Nc2cccnc2)c(C)c1[N+](=O)[O-],88,-5,91,20,-15,.,.,.
Cc1ccc(C)c(-c2nc3ccc(N)cc3[nH]2)c1,108,13,33*[inhibitor],11,11,104,7,105
COc1ccc(NS(=O)(=O)c2ccc(NC(=S)NC(=O)/C=C/c3ccccc3)cc2)nn1,108,0,101,-32,17,.,.,.
O=C(Nc1ccon1)c1cccc(C(F)(F)F)c1,70*[inhibitor],-3,77,0,-11,96,-4,102
O=C(CN1C(=O)NC2(CCCCCC2)C1=O)N1CCC(Cc2ccccc2)CC1,3.0*[inhibitor],-1,3.0*[inhibitor],4,20,99,-4,96
Nc1nc(-c2c[nH]c3ccccc23)cs1,83,69*,-7.0*[inhibitor],-10,1,83,-3,90
CC(=O)c1cc2c(cc1N/C(=N/S(=O)(=O)c1ccccc1)c1ccc(Cl)cc1)OCO2,129*,0,102,5,14,96,-4,100
Cc1nc2cc(NC(=O)N3CC4(C)CC3CC(C)(C)C4)ccc2n1C (stereo not given),2.0*[inhibitor],-29,-2.0*[inhibitor],-2,-15,106,4,101
Cc1ccsc1C(=O)Nc1ccc2c(c1)OCCO2,138*,0,106,-2,-8,106,3,105
COc1cc(/C=C/C(=O)Nc2ccc(C(C)=O)cc2)cc(OC)c1OC,88,-1,92,-2,0,.,.,.
COc1ccc(/C=N/Nc2cc(OC)ncn2)cc1,106,0,97,.,.,.,.,.
CCC(CC)c1nnc(NC(=O)CCN2C(=O)c3ccccc3C2=O)s1,109,16,104,3,6,.,.,.
CC(NC(=O)CCn1nc(-c2ccc(Cl)cc2)ccc1=O)c1ccccc1 (stereo not given),104,3,103,6,-10,.,.,.
CCCCNC(=O)C1CCN(C(=O)C2CCN(S(=O)(=O)c3ccc(C)cc3)CC2)CC1,100,0,103,6,-4,.,.,.
Cc1ccc(S(=O)(=O)c2nc(N3CCOCC3)sc2Cl)cc1,124*,7,119,2,-6,106,1,110
O=C(/C=C/c1cn(CC(O)CN2CCCCC2)c2ccccc12)c1ccccc1 (stereo not given),98,16,141*,.,.,160,37,107
CCC1(c2ccccc2)NC(=O)N(CC(=O)N(CC(=O)Nc2ccccc2C(F)(F)F)Cc2ccco2)C1=O (stereo not given),.,.,.,0,10,.,.,.
CCOc1cc(CNCCCN2CCOCC2)cc(Br)c1OCc1ccccc1Cl,114,78*,199*,39,12,173,33,105
NC(=O)C(c1ccccn1)c1ncc(C(F)(F)F)cc1Cl (stereo not given),40*[inhibitor],-14,52,-2,-5,101,-1,103
SMILES,MEKK3 PB1 HTS,MEKK2 mut-MEK5,MEKK2 WT-MEK5,UBC13 inh,Apaf1 inhib,MEKK2wt confirm,MEKK2mut confirm,MEKK3 confirm
C/C(=N\NC(=O)c1cccc([N+](=O)[O-])c1)c1ccncc1,49*[inhibitor],-17,55,-5,-17,103,2,103
COc1ccccc1NC(=O)CSc1nnc2ccc(-c3cccnc3)nn12,118,190*,107,-6,0,104,6,107
Brc1cccc(CN2CCCCCC2)c1,100,0,106,2,-8,.,.,.
Cc1[nH]c2ccccc2c1/C=N/NS(=O)(=O)c1ccccc1,94,54,45,-12,14,.,.,.
CCOc1ccccc1N(CC(=O)NCCSc1ccccc1)S(C)(=O)=O,132*,1,119,3,1,103,0,107
COc1ccccc1NC(=O)Cc1nnc(SCC(=O)Nc2nccs2)n1C,102,-4,99,2,7,.,.,.
O=C(COC(=O)c1ccc([N+](=O)[O-])s1)Nc1ccc(Cl)cn1,96,0,97,-23,29,.,.,.
CC(Sc1nnc(C2CC2)n1-c1ccccc1)C(=O)N1CCCC1 (stereo not given),.,.,.,-2,5,.,.,.
O=C(N/N=C/c1ccc[nH]1)c1ccc([N+](=O)[O-])cc1,108,2,104,0,-4,.,.,.
CCN(CC)CCCN(C(=O)c1ccc(Br)cc1)c1nc(-c2ccc(OC)cc2)cs1,100,24*,176*,26,27,152,21,78
O=[N+]([O-])c1cccc(-c2ccc(CN3CCCCC3)o2)c1,99,4,103,7,0,.,.,.
O=c1oc2ccccc2nc1/C=C(O)/C=C/c1ccc(F)cc1,100,-1,94,-3,17,.,.,.
N/C(=N\N=C/c1ccc(Br)cc1)N/N=C\c1ccc(Br)cc1,110,102*,215*,7,-2,129,21,105
COCCNC(=O)c1c(NC(=O)c2nc(SC)ncc2Cl)sc2c1CCCC2,82*[inhibitor],-10,82,-2,-6,106,4,104

# Assay outcomes as filed in PubChem BioAssay.
